{"source": "ChEMBL document CHEMBL1122703", "about": "“Antihypertensives. N-1H-Pyrrol-1-yl-3-pyridazinamines” (J Med Chem, 1984)", "key": {"Rattus norvegicus": {"system": "Rattus norvegicus", "assay": "Oral dose which produces a 30 mmHg drop of systolic blood pressure (calculated on regression line)", "format": "functional", "conditions": "Artery", "outline": "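Groups of three male conscious spontaneously hypertensive rats; compound suspended in aqueous 0.5% methocel and given by gavage at 2 mL/kg. Systolic pressure measured by indirect tail-cuff before and 2 and 4 h after dosing, following 20 min warming at 37 °C. The dose giving a 30 mmHg fall was read from the regression line of maximum fall against log dose.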"}, "[1]": {"assay": "Partition coefficient (logD7.4)", "conditions": "octanol/water, pH 7.4"}, "Canis familiaris [2]": {"system": "Canis familiaris", "assay": "Effect of compound (given intravenously) on systolic blood pressure in conscious renal hypertensive dogs at 10 h", "format": "functional, Canis lupus familiaris, Artery", "outline": "(§1)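 Groups of four conscious mongrel renal hypertensive dogs; compound dissolved in distilled water and given intravenously at 0.5 mL/kg (1 mg/kg or 0.3 mg/kg in the time-course table). Systolic pressure and heart rate measured indirectly at the tail with a sensor and pressure cuff, at 0, 4, 6, 8, 10, 12 and 20 h. Values are mean ± SE of four animals.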"}, "Canis familiaris [3]": {"system": "Canis familiaris", "assay": "Effect of compound (given intravenously) on systolic blood pressure in conscious renal hypertensive dogs at 0 h", "format": "functional, Canis lupus familiaris, Artery", "outline": "as §1"}, "Canis familiaris [4]": {"system": "Canis familiaris", "assay": "Effect of compound (given intravenously) on heart rate in conscious renal hypertensive dogs at 20 h", "format": "functional, Canis lupus familiaris", "outline": "as §1"}, "Canis familiaris [5]": {"system": "Canis familiaris", "assay": "Effect of compound (given intravenously) on heart rate in conscious renal hypertensive dogs at 0 h", "format": "functional, Canis lupus familiaris", "outline": "as §1"}, "Canis familiaris [6]": {"system": "Canis familiaris", "assay": "Effect of compound (given intravenously) on systolic blood pressure in conscious renal hypertensive dogs at 4 h", "format": "functional, Canis lupus familiaris, Artery", "outline": "as §1"}, "Canis familiaris [7]": {"system": "Canis familiaris", "assay": "Effect of compound (given intravenously) on systolic blood pressure in conscious renal hypertensive dogs at 20 h", "format": "functional, Canis lupus familiaris, Artery", "outline": "as §1"}, "Canis familiaris [8]": {"system": "Canis familiaris", "assay": "Effect of compound (given intravenously) on heart rate in conscious renal hypertensive dogs at 12 h", "format": "functional, Canis lupus familiaris", "outline": "as §1"}, "Canis familiaris [9]": {"system": "Canis familiaris", "assay": "Effect of compound (given intravenously) on systolic blood pressure in conscious renal hypertensive dogs at 12 h", "format": "functional, Canis lupus familiaris, Artery", "outline": "as §1"}, "Canis familiaris [10]": {"system": "Canis familiaris", "assay": "Effect of compound (given intravenously) on systolic blood pressure in conscious renal hypertensive dogs at 6 h", "format": "functional, Canis lupus familiaris, Artery", "outline": "as §1"}, "Canis familiaris [11]": {"system": "Canis familiaris", "assay": "Effect of compound (given intravenously) on heart rate in conscious renal hypertensive dogs at 10 h", "format": "functional, Canis lupus familiaris", "outline": "as §1"}, "Canis familiaris [12]": {"system": "Canis familiaris", "assay": "Effect of compound (given intravenously) on heart rate in conscious renal hypertensive dogs at 4 h", "format": "functional, Canis lupus familiaris", "outline": "as §1"}, "Canis familiaris [13]": {"system": "Canis familiaris", "assay": "Effect of compound (given intravenously) on systolic blood pressure in conscious renal hypertensive dogs at 8 h", "format": "functional, Canis lupus familiaris, Artery", "outline": "as §1"}, "Canis familiaris [14]": {"system": "Canis familiaris", "assay": "Effect of compound (given intravenously) on heart rate in conscious renal hypertensive dogs 6 h", "format": "functional, Canis lupus familiaris", "outline": "as §1"}, "Canis familiaris [15]": {"system": "Canis familiaris", "assay": "Effect of compound (given intravenously) on heart rate in conscious renal hypertensive dogs at 8 h", "format": "functional, Canis lupus familiaris", "outline": "as §1"}}, "data": [{"smiles": "Cc1ccc(C)n1Nc1ccc(N(CCO)CCO)nn1", "values": [{"measurement": "ED30", "setting": "Rattus norvegicus", "value": "> 100", "unit": "mg/kg"}]}, {"smiles": "CCOCCN(CCOCC)c1ccc(Nn2c(C)ccc2C)nn1", "values": [{"measurement": "ED30", "setting": "Rattus norvegicus", "value": 2, "unit": "mg/kg"}]}, {"smiles": "Cc1ccc(C)n1Nc1ccc(N(CCO)CC(C)O)nn1", "note": "(stereo not drawn)", "values": [{"measurement": "ED30", "setting": "Rattus norvegicus", "value": "> 100", "unit": "mg/kg"}]}, {"smiles": "Cc1ccc(C)n1Nc1nnc(N2CCOCC2)c2c1CCCC2", "values": [{"measurement": "ED30", "setting": "Rattus norvegicus", "value": "~33", "unit": "mg/kg"}]}, {"smiles": "Cc1ccc(C)n1Nc1ccc(N2CCC(O)CC2)nn1", "values": [{"measurement": "ED30", "setting": "Rattus norvegicus", "value": 12.6, "unit": "mg/kg"}]}, {"smiles": "Cc1ccc(C)n1Nc1ccc(N2CCCC2)nn1", "values": [{"measurement": "ED30", "setting": "Rattus norvegicus", "value": "> 100", "unit": "mg/kg"}]}, {"smiles": "CN(c1ccc(N2CCOCC2)nn1)n1cccc1", "values": [{"measurement": "ED30", "setting": "Rattus norvegicus", "value": 16.5, "unit": "mg/kg"}]}, {"smiles": "CCc1ccc(CC)n1Nc1ccc(N2CCOCC2)nn1", "values": [{"measurement": "ED30", "setting": "Rattus norvegicus", "value": 15.4, "unit": "mg/kg"}, {"measurement": "logD", "setting": "[1]", "value": 2.71}]}, {"smiles": "Cc1ccc(C)n1Nc1ccc(N2CCN(C)CC2)nn1", "values": [{"measurement": "ED30", "setting": "Rattus norvegicus", "value": "~43", "unit": "mg/kg"}]}, {"smiles": "COCCN(C)c1ccc(Nn2c(C)ccc2C)nn1", "values": [{"measurement": "ED30", "setting": "Rattus norvegicus", "value": 7, "unit": "mg/kg"}, {"measurement": "logD", "setting": "[1]", "value": 2.16}]}, {"smiles": "CCN(CC)c1ccc(Nn2c(C)ccc2C)nn1", "values": [{"measurement": "ED30", "setting": "Rattus norvegicus", "value": 3.9, "unit": "mg/kg"}]}, {"smiles": "Cc1ccc(C)n1Nc1ccc(N(CC(C)O)CC(C)O)nn1", "note": "(stereo not drawn)", "values": [{"measurement": "ED30", "setting": "Rattus norvegicus", "value": "~54", "unit": "mg/kg"}]}, {"smiles": "CC(=O)N(c1ccc(N2CCOCC2)nn1)n1c(C)ccc1C", "values": [{"measurement": "ED30", "setting": "Rattus norvegicus", "value": 11.8, "unit": "mg/kg"}, {"measurement": "logD", "setting": "[1]", "value": 1.64}]}, {"smiles": "Cc1ccc(C)n1Nc1ccc(N(C)C)nn1", "values": [{"measurement": "ED30", "setting": "Rattus norvegicus", "value": "~22", "unit": "mg/kg"}]}, {"smiles": "Cc1ccc(C)n1Nc1nnc(N2CCOCC2)c2ccccc12", "values": [{"measurement": "ED30", "setting": "Rattus norvegicus", "value": "~91", "unit": "mg/kg"}]}, {"smiles": "Cc1ccc(C)n1Nc1ccc(N2C(C)COCC2C)nn1", "note": "(stereo not drawn)", "values": [{"measurement": "ED30", "setting": "Rattus norvegicus", "value": 18.5, "unit": "mg/kg"}]}, {"smiles": "Cc1ccc(C)n1Nc1ccc(N2CCSCC2)nn1", "values": [{"measurement": "ED30", "setting": "Rattus norvegicus", "value": "~25", "unit": "mg/kg"}]}, {"smiles": "Cc1ccc(C)n1Nc1ccc(N2CCCCC2)nn1", "values": [{"measurement": "ED30", "setting": "Rattus norvegicus", "value": 10, "unit": "mg/kg"}]}, {"smiles": "Cc1ccc(C)n1Nc1ccc(N2CCNCC2)nn1", "values": [{"measurement": "ED30", "setting": "Rattus norvegicus", "value": 30, "unit": "mg/kg"}]}, {"smiles": "Cc1ccc(C)n1Nc1nnc(N2CCC(O)CC2)c2ccccc12", "values": [{"measurement": "ED30", "setting": "Rattus norvegicus", "value": "~33", "unit": "mg/kg"}]}, {"smiles": "COCCN(CCOC)c1ccc(Nn2c(C)ccc2C)nn1", "values": [{"measurement": "ED30", "setting": "Rattus norvegicus", "value": 2.7, "unit": "mg/kg"}]}, {"smiles": "Cc1cc(N2CCOCC2)nnc1Nn1c(C)ccc1C", "values": [{"measurement": "ED30", "setting": "Rattus norvegicus", "value": "~26", "unit": "mg/kg"}]}, {"smiles": "c1ccn(Nc2ccc(N3CCOCC3)nn2)c1", "values": [{"measurement": "ED30", "setting": "Rattus norvegicus", "value": "> 100", "unit": "mg/kg"}]}, {"smiles": "C=CCN(CC=C)c1ccc(Nn2c(C)ccc2C)nn1", "values": [{"measurement": "ED30", "setting": "Rattus norvegicus", "value": 11.4, "unit": "mg/kg"}]}, {"smiles": "Cc1ccc(C)n1N(C)c1ccc(N2CCOCC2)nn1", "values": [{"measurement": "ED30", "setting": "Rattus norvegicus", "value": 15.8, "unit": "mg/kg"}, {"measurement": "logD", "setting": "[1]", "value": 2.21}]}, {"smiles": "Cc1ccc(C)n1Nc1ccc(N(C)CC(C)O)nn1", "note": "(stereo not drawn)", "values": [{"measurement": "ED30", "setting": "Rattus norvegicus", "value": 7.7, "unit": "mg/kg"}]}, {"smiles": "Cc1c(Nn2c(C)ccc2C)nnc(N2CCOCC2)c1C", "values": [{"measurement": "ED30", "setting": "Rattus norvegicus", "value": 35, "unit": "mg/kg"}]}, {"smiles": "NNc1nncc2ccccc12", "note": "[HYDRALAZINE]", "values": [{"measurement": "Pressure", "setting": "Canis familiaris [2]", "value": 188, "unit": "mmHg"}, {"measurement": "Pressure", "setting": "Canis familiaris [3]", "value": 188, "unit": "mmHg"}, {"measurement": "Heart rate", "setting": "Canis familiaris [4]", "value": 115, "unit": "beats min-1"}, {"measurement": "Heart rate", "setting": "Canis familiaris [5]", "value": 78, "unit": "beats min-1"}, {"measurement": "Pressure", "setting": "Canis familiaris [6]", "value": 135, "unit": "mmHg"}, {"measurement": "Pressure", "setting": "Canis familiaris [7]", "value": 188, "unit": "mmHg"}, {"measurement": "Heart rate", "setting": "Canis familiaris [8]", "value": 118, "unit": "beats min-1"}, {"measurement": "Pressure", "setting": "Canis familiaris [9]", "value": 190, "unit": "mmHg"}, {"measurement": "Pressure", "setting": "Canis familiaris [10]", "value": 138, "unit": "mmHg"}, {"measurement": "Heart rate", "setting": "Canis familiaris [11]", "value": 125, "unit": "beats min-1"}, {"measurement": "Heart rate", "setting": "Canis familiaris [12]", "value": 128, "unit": "beats min-1"}, {"measurement": "Pressure", "setting": "Canis familiaris [13]", "value": 148, "unit": "mmHg"}]}, {"smiles": "Cc1ccc(C)n1Nc1ccc(N2CCOCC2)nn1.Cl", "note": "[MOPIDRALAZINE HYDROCHLORIDE]", "values": [{"measurement": "Pressure", "setting": "Canis familiaris [2]", "value": 147, "unit": "mmHg"}, {"measurement": "Pressure", "setting": "Canis familiaris [3]", "value": 190, "unit": "mmHg"}, {"measurement": "Heart rate", "setting": "Canis familiaris [4]", "value": 105, "unit": "beats min-1"}, {"measurement": "Heart rate", "setting": "Canis familiaris [5]", "value": 80, "unit": "beats min-1"}, {"measurement": "Pressure", "setting": "Canis familiaris [6]", "value": 168, "unit": "mmHg"}, {"measurement": "Heart rate", "setting": "Canis familiaris [14]", "value": 100, "unit": "beats min-1"}, {"measurement": "ED30", "setting": "Rattus norvegicus", "value": 3.9, "unit": "mg/kg"}, {"measurement": "Pressure", "setting": "Canis familiaris [7]", "value": 187, "unit": "mmHg"}, {"measurement": "Heart rate", "setting": "Canis familiaris [8]", "value": 105, "unit": "beats min-1"}, {"measurement": "Pressure", "setting": "Canis familiaris [9]", "value": 165, "unit": "mmHg"}, {"measurement": "Pressure", "setting": "Canis familiaris [10]", "value": 150, "unit": "mmHg"}, {"measurement": "Heart rate", "setting": "Canis familiaris [11]", "value": 107, "unit": "beats min-1"}, {"measurement": "Heart rate", "setting": "Canis familiaris [15]", "value": 110, "unit": "beats min-1"}, {"measurement": "Heart rate", "setting": "Canis familiaris [12]", "value": 92, "unit": "beats min-1"}, {"measurement": "Pressure", "setting": "Canis familiaris [13]", "value": 140, "unit": "mmHg"}]}]}
